The results in this text go back to ChEMBL document CHEMBL3414477, “Synthesis, biological investigation and molecular docking study of N-malonyl-1,2-dihydroisoquinoline derivatives as brain specific and shelf-stable MAO inhibitors” (Eur J Med Chem, 2015).

A word on the IC50: it is the midpoint of a concentration-inhibition curve. Lower therefore signals higher potency. In general, half-life refers to the time in which the quantity being followed falls by half.

The species entered for one data set is Bos taurus. The experiment in a line: Selectivity index, ratio of IC50 for bovine brain mitochondria MAO-B to IC50 for bovine brain mitochondria MAO-A. The procedure, abridged:
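Bovine brain mitochondria (6 mg/mL suspension) in 0.25 M phosphate buffer, pH 7.4, were used with 0.1 mM clorgyline or L-deprenyl to isolate MAO-A or MAO-B. Compounds at five concentrations in propylene glycol were preincubated for 20 min, then 2.5 mM kynuramine was added for 60 min at 37 °C. The reaction was stopped with perchloric acid, made alkaline with NaOH and read fluorimetrically in duplicate. IC50 was reported, and SI = MAO-B IC50 / MAO-A IC50.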

Data set [1] concerns the target T1, Amine oxidase [flavin-containing] A (Bos taurus, UniProt P21398).
T1 sequence (P21398 whole entry): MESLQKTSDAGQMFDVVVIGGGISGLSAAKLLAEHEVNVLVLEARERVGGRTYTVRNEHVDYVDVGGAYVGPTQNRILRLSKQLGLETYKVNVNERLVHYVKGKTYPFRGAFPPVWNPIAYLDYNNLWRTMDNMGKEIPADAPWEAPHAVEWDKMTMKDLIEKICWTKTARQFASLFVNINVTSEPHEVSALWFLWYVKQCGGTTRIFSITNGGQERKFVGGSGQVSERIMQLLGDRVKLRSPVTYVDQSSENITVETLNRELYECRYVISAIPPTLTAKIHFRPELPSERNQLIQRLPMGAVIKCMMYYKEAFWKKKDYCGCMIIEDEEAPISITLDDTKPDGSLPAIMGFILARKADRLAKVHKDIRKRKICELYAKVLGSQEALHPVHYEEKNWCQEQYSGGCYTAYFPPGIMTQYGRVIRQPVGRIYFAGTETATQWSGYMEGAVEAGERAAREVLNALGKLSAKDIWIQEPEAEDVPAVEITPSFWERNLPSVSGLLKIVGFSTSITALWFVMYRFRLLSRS
Put plainly: Inhibition of bovine brain mitochondria MAO-A by spectrofluorimetry.

The target of data set [2] is T2, Amine oxidase [flavin-containing] B (Bos taurus, UniProt P56560).
T2 sequence (P56560 whole entry): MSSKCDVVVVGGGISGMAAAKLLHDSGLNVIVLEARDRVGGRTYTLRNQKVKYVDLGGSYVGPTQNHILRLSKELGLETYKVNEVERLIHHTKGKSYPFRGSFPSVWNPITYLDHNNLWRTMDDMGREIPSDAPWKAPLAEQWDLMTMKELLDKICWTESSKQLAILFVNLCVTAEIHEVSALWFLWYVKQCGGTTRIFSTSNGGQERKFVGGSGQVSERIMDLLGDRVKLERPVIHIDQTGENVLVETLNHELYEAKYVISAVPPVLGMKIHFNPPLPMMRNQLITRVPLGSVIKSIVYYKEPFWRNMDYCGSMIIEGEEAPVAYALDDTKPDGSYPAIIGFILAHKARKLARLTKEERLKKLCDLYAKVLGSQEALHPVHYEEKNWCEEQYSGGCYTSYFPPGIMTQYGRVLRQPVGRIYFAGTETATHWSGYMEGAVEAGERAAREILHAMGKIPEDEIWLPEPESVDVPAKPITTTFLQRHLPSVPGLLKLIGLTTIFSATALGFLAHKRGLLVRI
Put plainly: Inhibition of bovine brain mitochondria MAO-B by spectrofluorimetry.

Data set [3] can be described thus: Chemical stability of the compound in 10% methanolic silver nitrate assessed as apparent pseudo first order rate constant of disappearance by reverse-phase HPLC analysis. The format is physicochemical. The procedure, abridged: (§1)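 Reagents were 10% methanolic silver nitrate or 30% aqueous hydrogen peroxide. The compound and its metabolites were measured by a validated reverse-phase HPLC method. Pseudo first order disappearance was fitted by linear regression of ln peak area against time, and t1/2 was derived from the rate constant.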

Data set [4] is described as follows: Chemical stability of the compound in 30% aqueous hydrogen peroxide assessed as apparent pseudo first order rate constant of disappearance by reverse-phase HPLC analysis. The format is physicochemical. The conditions noted are these: buffer. The procedure, abridged:
as §1

Data set [5] can be described thus: Chemical stability of the compound in 10% methanolic silver nitrate assessed as half life by reverse-phase HPLC analysis. The format is physicochemical. In a few lines:
as §1

A short description of data set [6]: Chemical stability of the compound in 30% aqueous hydrogen peroxide assessed as half life by reverse-phase HPLC analysis. It counts as physicochemical. In a few lines: as §1
Data set [7] is described as follows: Shelf-life stability of the compound in phosphate buffer at pH 7.4 assessed as apparent pseudo first order rate constant of disappearance by reverse-phase HPLC analysis. It counts as physicochemical. The procedure, abridged:
(§2)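 1 mL of freshly prepared 2 × 10^-4 M methanolic solution (stock) was added to 5 mL of 0.2 M phosphate buffer, pH 5.8 or 7.4, at about 37 °C. Tubes were kept in the dark for 3 days and sampled at 5, 180, 1880 and 2440 min for reverse-phase HPLC. The rate constant came from linear regression of ln peak area against time, and t1/2 was derived from it.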

Data set [8] is described as follows: Shelf-life stability of the compound in phosphate buffer at pH 5.8 assessed as apparent pseudo first order rate constant of disappearance by reverse-phase HPLC analysis. The format is physicochemical. The procedure, abridged: as §2
The nature of data set [9]: Shelf-life stability of the compound in phosphate buffer at pH 7.4 assessed as half life by reverse-phase HPLC analysis. It counts as physicochemical. In a few lines: as §2
The nature of data set [10]: Shelf-life stability of the compound in phosphate buffer at pH 5.8 assessed as half life by reverse-phase HPLC analysis. The format is physicochemical. The procedure, abridged:
as §2

The next data set concerns Plasma. The experiment in a line: Stability of the compound in 80% mouse plasma assessed as apparent pseudo first order rate constant of disappearance by reverse-phase HPLC analysis. The format is ADME, cell-free. The procedure, abridged: (§3)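 Heparinized mouse blood was spun at 4000 rpm for 20 min, and the plasma was diluted to 80% with 0.2 M phosphate buffer, pH 7.4, then prewarmed at 37 °C. Methanolic compound solution (2 × 10^-4 M stock) was added and the mix held at 37 °C. Samples were taken at 5–240 min, quenched in ice-cold methanol, frozen, centrifuged and run on HPLC. Rate came from ln peak area versus time (n = 5), and t1/2 was derived.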

Data set [11] relates to Brain. Put plainly: Stability of the compound in 20% rabbit brain homogenate assessed as apparent pseudo first order rate constant of disappearance by reverse-phase HPLC analysis. It counts as ADME, tissue-based, Oryctolagus cuniculus. The procedure, abridged: (§4)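 Rabbit brains were homogenized in 4 volumes of ice-cold isotonic 0.2 M phosphate buffer, pH 7.4, giving a 20% homogenate that was equilibrated at 37 °C. Methanolic compound solution (2 × 10^-4 M stock) was added and the mix held at 37 °C. Samples were taken at 5, 60, 120, 180 and 240 min, quenched in ice-cold methanol, frozen, centrifuged and run on HPLC. The pseudo first order rate came from ln peak area versus time (n = 5), and t1/2 was derived.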

A short description of data set [12]: Stability of the compound in 80% mouse plasma assessed as half life by reverse-phase HPLC analysis. It counts as ADME, cell-free. The procedure, abridged:
as §3

Data set [13] is described as follows: Stability of the compound in 20% rabbit brain homogenate assessed as half life by reverse-phase HPLC analysis. The format is ADME, tissue-based, Oryctolagus cuniculus. In a few lines: as §4
The next data set relates to Blood. Put plainly: Drug metabolism in Sprague-Dawley rat blood assessed as 2-(isoquinolinium-2-yl)-3-oxo-3-(phenethylamino)propanoate measured during first 15 mins at 20 mg/kg, iv. The conditions noted are these: in vivo, 0.25 h. Set-up: dose 20 mg/kg, route intravenous. The format is ADME, organism-based. The procedure, abridged:
(§5)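 Female Sprague Dawley rats (65–70 g, 3 per group) were anesthetized with urethane and given 20 mg/kg in DMSO (25 mg/mL) via the external jugular vein. At 5, 15, 30, 45, 60 and 75 min, eyeball blood was taken into acetonitrile. Brains were removed, washed, homogenized in water plus 5% DMSO/acetonitrile and centrifuged at 4000 rpm for 10 min. Supernatants were analysed by HPLC, with DMSO-injected controls.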

The test system of data set [14] is Brain. Put plainly: Drug metabolism in Sprague-Dawley rat brain assessed as 2-(isoquinolinium-2-yl)-3-oxo-3-(phenethylamino)propanoate at 20 mg/kg, iv. It counts as ADME, organism-based. More on the design: dose 20 mg/kg, route intravenous. As to conditions: in vivo. The procedure, abridged:
as §5

Data set [15] has as its system Brain. Put plainly: Drug metabolism in Sprague-Dawley rat brain assessed as 2-(isoquinolin-2(1H)-yl)-3-oxo-3-(phenethylamino)propanoate at 20 mg/kg, iv. It counts as ADME, organism-based. More on the design: dose 20 mg/kg, route intravenous. The conditions noted are these: in vivo. The procedure, abridged:
as §5

The subject of data set [16] is Brain. Put plainly: Drug distribution in Sprague-Dawley rat brain measured per gram at 20 mg/kg, iv. As to conditions: in vivo. The format is ADME, organism-based. Set-up: dose 20 mg/kg, route intravenous. The procedure, abridged:
as §5

For `N/N=C/c1ccc([N+](=O)[O-])cc1`, the Selectivity Index in the data set filed under Bos taurus was determined as 9500. For the same molecule, the IC50 in data set [1] amounted to 0.049 µM; in data set [2], 380 µM.
Turning to `CCOC(=O)C(C(=O)N/N=C/c1ccc(Cl)cc1)[n+]1ccc2ccccc2c1` (stereo unspecified), in the data set listed under Bos taurus, the Selectivity Index was found to be 5400. Further, the half-inhibitory concentration (IC50) in data set [1] was determined as 0.066 µM; in [2], 360 µM.
For `CCOC(=O)C(C(=O)NCCc1ccccc1)N1C=Cc2ccccc2C1` (stereo unspecified), the K in [3] was found to be 0.0217 min⁻¹; in [4], 0.0181 min⁻¹; in data set [7], 0.00114 min⁻¹; in data set [8], 0.000561 min⁻¹; with Plasma, 6.81 ×10⁻³ /min; in the data set on Brain [11] it was 3.82 ×10⁻³ /min. The half-life in data set [5] amounted to 0.532 h; in data set [6] it was 0.637 h; in data set [9] it was 10.1 h; in [10] it was 20.6 h; in [12], 1.7 h; in [13], 3.02 h. The Drug metabolism entry in the data set with Blood, in the data set with Brain [14] and with Brain [15] was “metabolite_detected” throughout. Further, the Drug uptake in the data set on Brain [16] amounted to 145.1 µg/g.
In the case of `CCOC(=O)C(C(=O)NCCc1ccccc1)[n+]1ccc2ccccc2c1` (stereo unspecified), the Selectivity Index in the data set filed under Bos taurus is 12400. Further, the IC50 is 0.0062 µM in data set [1] and 77 µM in [2].
For `CCOC(=O)C(C(=O)N/N=C/c1ccc([N+](=O)[O-])cc1)[n+]1ccc2ccccc2c1` (stereo unspecified), in that order: 1.94e+06, 0.0038 µM and 7400 µM.
For `N/N=C/c1ccc(Cl)cc1`, in that order: 1.89e+06, 0.0039 µM and 7400 µM.
